Usually EC50 stands for the concentration at which the effect is half-maximal. The inhibition is the change of the read-out against control, counted positive when it falls. For orientation: IC50 means the point on the concentration scale where inhibition reaches its midpoint. One may read the Kd as the constant that tells how readily two partners part at equilibrium. A lower Kd goes with a tighter complex.

21 molecules from ChEMBL document CHEMBL4622830, “Substituted pteridinones as p90 ribosomal S6 protein kinase (RSK) inhibitors: A structure-activity study” (Bioorg Med Chem, 2020) can be followed below.

Calls of active or inactive are those of the source. No cut-off for these calls is given here.

Data set [1] has as its system MOLM-13. As to the kind of experiment: Antiproliferative activity against human MOLM13 assessed as reduction in cell viability incubated for 72 hrs by CellTox green assay. The data set is classed as functional, cell-based. The settings on record: MOLM-13, 72 h.
Data set [2] has as its system MOLM-13. As to the kind of experiment: Antiproliferative activity against human MOLM13 assessed as reduction in cell viability at 60 uM incubated for 72 hrs by MTS assay. The class given is functional. Particulars: MOLM-13, 72 h, read-out: GI. (Formazan colour is commonly taken as a measure of viable cells.)
In another data set the test system is HEK293. As to the kind of experiment: Cytotoxicity in HEK293 cells assessed as reduction in cell viability. The class given is cell-based. The settings on record: human.
Data set [3] deals with MOLM-13. As to the kind of experiment: Antiproliferative activity against human MOLM13 assessed as reduction in cell viability incubated for 72 hrs by CellTiter-Glo assay. The settings on record: MOLM-13, 72 h. The data set is classed as functional, cell-based. The gist of the method: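 CellTiter-Glo viability in MOLM-13 cells seeded at 30,000 per well, treated across 60 µM to 247 nM at 37°C for up to 72 h. Plates equilibrated 30 min at RT, reagent added, shaken 2 min, luminescence read after 10 min. Final DMSO ≤0.5%; n = 3.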
Background: In ATP-based viability assays light output follows the ATP content of the culture.

Data set [4] concerns the target T1, Ribosomal protein S6 kinase alpha-3 (Homo sapiens, UniProt P51812). As to the kind of experiment: Inhibition of full length human GST-tagged RSK2 using Ulight-rpS6 as substrate at 10 uM incubated for 1 hr in presence of ATP by TR FRET assay. A digest of the protocol: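 Recombinant RSK2 at 500 pM final with 250 nM ULight-rpS6 (Ser235/236) substrate and 3 μM ATP, in 50 mM HEPES pH 7.5, 10 mM MgCl2, 1 mM EGTA, 2 mM DTT, 0.01% Tween 20. DMSO ≤0.5%. Ran 1 h at room temperature, stopped with 10 mM EDTA. Eu anti-phospho antibody (2 nM) TR-FRET, 665/615 nm ratio read.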
(In general: TR-FRET usually uses a lanthanide donor and a delayed reading to cut background.)

The target in data set [5] is T1, Ribosomal protein S6 kinase alpha-3. As to the kind of experiment: Inhibition of full length human GST-tagged RSK2 using Ulight-rpS6 as substrate incubated for 1 hr in presence of ATP by TR FRET assay.
For data set [6], the system named is MOLM-13. As to the kind of experiment: Antiproliferative activity against human MOLM13 assessed as reduction in cell viability incubated for 72 hrs by MTS assay. The data set is classed as functional, cell-based. Particulars: MOLM-13, 72 h.
Data set [7] deals with MOLM-13. As to the kind of experiment: Antiproliferative activity against human MOLM13 assessed as reduction in cell viability at 0.25 to 60 uM incubated for 24 hrs by CellTiter-Glo assay. The data set is classed as functional, cell-based. A digest of the protocol: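 MOLM-13 cells, 30,000 per well in medium, treated over 60 μM to 247 nM and held at 37°C for 24 to 72 h. Plates equilibrated 30 min at RT, CellTiter-Glo reagent added, shaken 2 min, luminescence read after 10 min at rt. n = 3.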

Data set [8] addresses Bromodomain-containing protein 4 (Homo sapiens, UniProt O60885). As to the kind of experiment: Binding affinity to BRD4 bromodomain 1 (unknown origin) by ITC assay.
In data set [9] the test system is MOLM-13. As to the kind of experiment: Antiproliferative activity against human MOLM13 assessed as reduction in cell viability at 0.25 to 60 uM incubated for 24 hrs by MTS assay. The data set is classed as functional, cell-based. The gist of the method: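 MOLM-13 cells, 60,000 per well, given compound over 60 μM to 247 nM, incubated at 37°C for 24 to 72 h. CellTiter 96 AQueous One (MTS) reagent added for 3 h, formazan absorbance read at 490 nm. EC50 or percentage values derived.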

In data set [10] the test system is MOLM-13. As to the kind of experiment: Antiproliferative activity against human MOLM13 assessed as reduction in cell viability at 0.25 to 60 uM incubated for 24 hrs by CellTox green assay. The class given is functional, cell-based. The gist of the method:
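Cytotoxicity read by CellTox Green: MOLM-13 cells, 60,000 per well, in medium with CellTox Green dye at 1:500, treated over 60 μM to 247 nM at 37°C. Fluorescence (ex 485/em 520 nm) read at 0, 24, 48 and 72 h.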

Data set [11] addresses Ribosomal protein S6 kinase alpha-1 (Homo sapiens, UniProt Q15418). As to the kind of experiment: Inhibition of RSK1 (unknown origin).
Data set [12] concerns the target T1, Ribosomal protein S6 kinase alpha-3. As to the kind of experiment: Inhibition of RSK2 (unknown origin).
For data set [13], the target named is Ribosomal protein S6 kinase alpha-2 (Homo sapiens, UniProt Q15349). As to the kind of experiment: Inhibition of RSK3 (unknown origin).
Sequence of Ribosomal protein S6 kinase alpha-2 (Q15349 whole entry): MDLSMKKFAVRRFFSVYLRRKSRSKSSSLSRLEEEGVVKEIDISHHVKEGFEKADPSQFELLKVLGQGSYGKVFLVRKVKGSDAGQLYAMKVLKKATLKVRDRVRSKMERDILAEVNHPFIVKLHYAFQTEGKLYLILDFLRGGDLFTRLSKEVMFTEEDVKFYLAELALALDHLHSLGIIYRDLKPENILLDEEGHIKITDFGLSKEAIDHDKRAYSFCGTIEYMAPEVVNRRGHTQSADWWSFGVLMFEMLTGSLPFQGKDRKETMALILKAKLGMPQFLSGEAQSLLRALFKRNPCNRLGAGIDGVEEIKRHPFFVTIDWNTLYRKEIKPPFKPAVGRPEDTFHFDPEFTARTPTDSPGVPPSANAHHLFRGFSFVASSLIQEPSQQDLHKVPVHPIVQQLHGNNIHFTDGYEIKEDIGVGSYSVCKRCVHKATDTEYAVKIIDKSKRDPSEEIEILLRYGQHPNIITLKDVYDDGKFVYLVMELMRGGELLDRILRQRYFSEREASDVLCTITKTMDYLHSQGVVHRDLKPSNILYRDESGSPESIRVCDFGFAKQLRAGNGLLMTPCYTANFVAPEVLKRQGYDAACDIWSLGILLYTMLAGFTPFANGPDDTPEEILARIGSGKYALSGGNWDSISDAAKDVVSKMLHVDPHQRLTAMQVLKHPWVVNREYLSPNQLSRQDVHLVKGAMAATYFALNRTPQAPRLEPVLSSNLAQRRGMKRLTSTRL

T1 sequence (P51812 whole entry): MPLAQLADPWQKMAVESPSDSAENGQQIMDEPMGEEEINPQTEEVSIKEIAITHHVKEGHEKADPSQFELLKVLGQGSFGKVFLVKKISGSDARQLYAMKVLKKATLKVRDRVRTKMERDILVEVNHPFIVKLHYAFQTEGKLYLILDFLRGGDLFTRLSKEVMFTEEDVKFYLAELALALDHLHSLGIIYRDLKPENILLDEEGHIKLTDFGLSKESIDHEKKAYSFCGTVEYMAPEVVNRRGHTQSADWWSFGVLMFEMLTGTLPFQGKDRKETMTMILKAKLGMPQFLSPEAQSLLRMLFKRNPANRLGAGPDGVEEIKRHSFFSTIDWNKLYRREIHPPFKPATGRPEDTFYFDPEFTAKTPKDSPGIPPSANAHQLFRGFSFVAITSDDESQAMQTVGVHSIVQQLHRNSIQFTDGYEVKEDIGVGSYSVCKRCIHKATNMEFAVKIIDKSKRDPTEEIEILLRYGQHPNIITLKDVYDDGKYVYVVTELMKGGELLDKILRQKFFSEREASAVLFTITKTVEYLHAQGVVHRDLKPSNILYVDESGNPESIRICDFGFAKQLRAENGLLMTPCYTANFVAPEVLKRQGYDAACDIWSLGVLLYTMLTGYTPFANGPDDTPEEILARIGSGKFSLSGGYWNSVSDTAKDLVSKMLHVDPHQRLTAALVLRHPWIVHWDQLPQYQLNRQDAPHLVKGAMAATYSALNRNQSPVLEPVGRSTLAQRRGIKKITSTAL
Sequence of Ribosomal protein S6 kinase alpha-1 (Q15418 whole entry): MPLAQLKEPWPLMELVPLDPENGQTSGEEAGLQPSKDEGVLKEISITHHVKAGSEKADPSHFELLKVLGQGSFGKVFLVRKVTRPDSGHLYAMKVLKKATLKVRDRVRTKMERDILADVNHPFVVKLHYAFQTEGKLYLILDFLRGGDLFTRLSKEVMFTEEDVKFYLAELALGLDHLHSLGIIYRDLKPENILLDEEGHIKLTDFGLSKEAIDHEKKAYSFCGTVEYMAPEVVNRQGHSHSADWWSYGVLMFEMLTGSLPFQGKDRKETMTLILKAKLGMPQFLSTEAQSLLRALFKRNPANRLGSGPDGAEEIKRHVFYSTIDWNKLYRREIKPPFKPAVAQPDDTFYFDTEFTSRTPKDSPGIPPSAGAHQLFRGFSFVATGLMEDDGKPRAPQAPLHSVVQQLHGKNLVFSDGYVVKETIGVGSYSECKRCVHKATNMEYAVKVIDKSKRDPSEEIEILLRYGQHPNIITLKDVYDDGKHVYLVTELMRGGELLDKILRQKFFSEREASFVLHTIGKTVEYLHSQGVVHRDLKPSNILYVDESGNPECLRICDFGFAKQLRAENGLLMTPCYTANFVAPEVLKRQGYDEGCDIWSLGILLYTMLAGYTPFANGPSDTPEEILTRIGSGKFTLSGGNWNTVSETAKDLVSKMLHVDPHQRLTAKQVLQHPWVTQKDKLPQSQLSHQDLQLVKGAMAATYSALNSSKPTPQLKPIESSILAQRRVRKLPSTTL

Consider `CN1CCN(c2ccc(-c3ccncc3-c3cc(F)c(O)c(F)c3)cc2)CC1`, for which the EC50 worked out at 22 µM in the data set with MOLM-13 [1] and 9.71 µM in the data set on MOLM-13 [3]. For the same molecule, in the data set with MOLM-13 [2], the inhibition of growth at 60 µM stood at 75%. Moreover, the Activity entry with HEK293 is “Toxic”.
As to `Nc1nc(Nc2cc(F)c(O)c(F)c2)ncc1[N+](=O)[O-]`, in data set [4], the inhibition was 72%.
In the case of `CC(C)CCN1c2nc(Nc3ccc(O)c(Br)c3)ncc2N(C)C(=O)C1C` (configuration not stated), the IC50 in data set [5] is 0.141 µM.
The same measure, in the same setting: in the case of `CC(C)CCN1c2nc(Nc3ccc(O)c(Cl)c3)ncc2N(C)C(=O)C1C` (configuration not stated) it was 0.0715 µM.
In the case of `CC(C)CCN1c2nc(Nc3ccc(O)c(F)c3)ncc2N(C)C(=O)C1C` (configuration not stated), the half-maximal effective concentration (EC50) in the data set on MOLM-13 [1] came out at 3.16 µM; in the data set on MOLM-13 [3], 0.87 µM; in the data set on MOLM-13 [6], 1.69 µM. Further, the IC50 in data set [5] came out at 0.0254 µM.
For the molecule `COc1c(F)cc(Nc2ncc3c(n2)N(CCC(C)C)C(C)C(=O)N3C)cc1F` (configuration not stated), the inhibition in [4] turned out to be 43%.
Take `Oc1c(F)cc(Nc2ncccn2)cc1F`: in data set [4], the inhibition worked out at 45%.
Turning to `CC(C)CCN1CC(=O)Nc2cnc(Nc3ccc(O)c(F)c3)nc21`, the EC50 in the data set with MOLM-13 [1] is 4.64 µM; in the data set on MOLM-13 [3], 2.23 µM; in the data set with MOLM-13 [6] it was 4.39 µM. The IC50 in [5] came out at 0.0383 µM.
As for `CC(C)CCN1c2nc(Nc3cc(F)c(O)c(F)c3)ncc2N(C)C(=O)C1C` (configuration not stated), the EC50 in the data set on MOLM-13 [1] is 3.41 µM; in the data set on MOLM-13 [3], 1.89 µM; in the data set with MOLM-13 [6], 2.8 µM. Further, the outcome in the data set on MOLM-13 [7], in the data set on MOLM-13 [9] and with MOLM-13 [10] was Active. Further, binding in [8] was characterised by a dissociation constant (Kd) of 3.5 µM.
Take `CC(C)CCN1c2nc(Nc3ccc(CO)cc3)ncc2N(C)C(=O)C1C` (configuration not stated): the IC50 in data set [5] was 0.739 µM.
Consider `CC(C)CCN1CC(=O)Nc2cnc(Nc3cc(F)c(O)c(F)c3)nc21`, for which the EC50 in the data set on MOLM-13 [1] stood at 6.85 µM; with MOLM-13 [3] it was 6.2 µM; in the data set with MOLM-13 [6] it was 6.82 µM. Besides, the IC50 in [5] was 0.0234 µM.
Take `Oc1c(F)cc(-c2cnccc2-c2ccc(N3CCOCC3)cc2)cc1F`: the EC50 in the data set with MOLM-13 [1] was 23.4 µM; in the data set on MOLM-13 [3], 19.1 µM. Moreover, the inhibition of growth at 60 µM in the data set on MOLM-13 [2] came out at 79%. For the same molecule, the figures for the half-maximal inhibitory concentration (IC50) in [11], in data set [12] and in data set [13] were 0.006 µM, 0.005 µM and 0.004 µM, respectively. For the same molecule, in the data set with HEK293, the Activity entry is “Toxic”.
Turning to `CC(C)CCN1CC(=O)N(C)c2cnc(Nc3cc(F)c(O)c(F)c3)nc21`, the EC50 with MOLM-13 [1] came to 4.54 µM; with MOLM-13 [3] it was 1.67 µM; with MOLM-13 [6], 2.71 µM. In [5], the IC50 was found to be 0.0176 µM.
With `CC(C)CCN1c2nc(Nc3ccc(O)cc3)ncc2N(C)C(=O)C1C` (configuration not stated), the IC50 in data set [5] turned out to be 0.0548 µM.
Same read-out and setting: then `CC(C)CCN1CC(=O)N(C)c2cnc(Nc3ccc(O)c(F)c3)nc21`, with 0.0247 µM.
As for `CC(C)CCN1c2nc(Nc3cc(F)cc(F)c3)ncc2N(C)C(=O)C1C` (configuration not stated), the inhibition in data set [4] is 71%.
On to `CC1Nc2nc(Nc3cc(F)c(O)c(F)c3)ncc2NC1=O` (configuration not stated), for which the inhibition in data set [4] amounted to 83%.
Regarding `Nc1cnc(Nc2cc(F)c(O)c(F)c2)nc1N`, the inhibition in [4] was 38%.
Consider `CC(C)CCN1c2nc(Nc3cc(F)c(O)c(F)c3)ncc2NC(=O)C1C` (configuration not stated), for which the EC50 in the data set with MOLM-13 [1] worked out at 18.1 µM; with MOLM-13 [3], 17.4 µM. In addition, the IC50 in data set [5] was 0.0182 µM. Besides, the inhibition of growth at 60 µM with MOLM-13 [2] turned out to be 56%. Moreover, the Activity entry in the data set with HEK293 was “Toxic”.
Regarding `CC(C)CCN1c2nc(Nc3cc(Cl)c(O)c(Cl)c3)ncc2N(C)C(=O)C1C` (configuration not stated), the inhibition in data set [4] came to 83%.
On the same count and under the same terms, in the case of `CC(C)CCN1c2nc(Nc3cc(Br)c(O)c(Br)c3)ncc2N(C)C(=O)C1C` (configuration not stated) it was 78%.
